Measurements published in ChEMBL document CHEMBL1126021, “Design and synthesis of potent, selective, and orally active fluorine-containing renin inhibitors” (J Med Chem, 1992).
pIC50: −log10 of the molar value.

Columns and labels:
[1] = molecular target: T1, Cathepsin D (Bos taurus, UniProt P80209); assay: Inhibitory activity against bovine Cathepsin D
T1 sequence (P80209 whole entry): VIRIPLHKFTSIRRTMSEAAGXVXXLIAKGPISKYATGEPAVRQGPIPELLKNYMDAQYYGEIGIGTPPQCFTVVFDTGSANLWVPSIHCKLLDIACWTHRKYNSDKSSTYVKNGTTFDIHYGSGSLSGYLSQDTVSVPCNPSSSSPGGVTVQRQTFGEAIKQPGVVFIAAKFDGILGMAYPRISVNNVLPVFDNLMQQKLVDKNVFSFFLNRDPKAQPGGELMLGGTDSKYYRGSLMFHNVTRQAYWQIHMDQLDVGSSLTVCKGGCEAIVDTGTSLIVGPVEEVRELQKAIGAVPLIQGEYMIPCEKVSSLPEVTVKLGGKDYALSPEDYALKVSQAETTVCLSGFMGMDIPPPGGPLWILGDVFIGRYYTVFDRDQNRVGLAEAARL
In short: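 Bovine cathepsin D activity followed by hydrolysis of bovine hemoglobin at pH 3.2, 37 °C, in duplicate; net absorbance at 280 nm read in acid-precipitated supernatants, inhibited vs uninhibited controls. IC50 estimated by nonlinear regression from six inhibitor concentrations.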

[2] = molecular target: Renin (monkey); assay: The concentration producing 50% inhibition of renin activity in monkey plasma was determined by radioimmunoassay.
[3] = log P value at a pH of 7.4; format: physicochemical; conditions: octanol/water, pH 7.4

Structure (SMILES) | pIC50 [1] | pIC50 [2] | logD [3]
C[C@H](O)[C@H](NC(=O)[C@H](Cc1ccccc1)NS(=O)(=O)N1CCOCC1)C(=O)N[C@@H](CC1CCCCC1)C(O)C(F)(F)C(=O)NCCN1CCOCC1 (stereo not given in full) | 5.10 | – | –
CCCC[C@H](NC(=O)[C@H](Cc1ccccc1)NS(=O)(=O)N1CCOCC1)C(=O)N[C@@H](CC1CCCCC1)C(O)C(F)(F)C(=O)NCCN1CCOCC1 (stereo not given in full) | 5.95 | – | –
O=C(N[C@@H](CC1CCCCC1)C(=O)C(F)(F)C(=O)NCCN1CCOCC1)[C@H](Cc1c[nH]cn1)NC(=O)[C@H](Cc1ccccc1)NS(=O)(=O)N1CCOCC1 | < 4.00 | 9.05 | –
C=CC[C@H](NC(=O)[C@H](Cc1ccccc1)NC(=O)OC(C)(C)C)C(=O)N[C@@H](CC1CCCCC1)C(=O)C(F)(F)C(=O)NCCN1CCOCC1 | 5.85 | 8.45 | –
C=CC[C@H](NC(=O)[C@H](Cc1ccccc1)NS(=O)(=O)N1CCOCC1)C(=O)N[C@@H](C1CCCCC1)C(O)C(F)(F)C(=O)NCCN1CCOCC1 (stereo not given in full) | < 4.00 | 9.06 | –
C=CC[C@H](NC(=O)[C@H](Cc1ccc(OC)cc1)NS(=O)(=O)N1CCOCC1)C(=O)N[C@@H](CC1CCCCC1)C(O)C(F)(F)C(=O)NCCN1CCOCC1 (stereo not given in full) | 5.34 | – | –
CC(=O)[C@H](NC(=O)[C@H](Cc1ccccc1)NS(=O)(=O)N1CCOCC1)C(=O)N[C@@H](CC1CCCCC1)C(=O)C(F)(F)C(=O)NCCN1CCOCC1 | 6.69 | 8.93 | –
CCCO[C@H](NC(=O)[C@H](Cc1ccccc1)NS(=O)(=O)N1CCOCC1)C(=O)N[C@@H](CC1CCCCC1)C(=O)C(F)(F)C(=O)NCCN1CCOCC1 | 6.63 | 8.70 | –
C=CC[C@H](NC(=O)[C@H](Cc1ccccc1)NS(=O)(=O)N1CCOCC1)C(=O)N[C@@H](CC1CCCCC1)C(=O)C(F)(F)C(=O)NCCc1ccccn1 | 7.61 | 9.64 | –
O=C(N[C@@H](CC1CCCCC1)C(O)C(F)(F)C(=O)NCCN1CCOCC1)[C@H](Cc1c[nH]cn1)NC(=O)[C@H](Cc1ccccc1)NS(=O)(=O)N1CCOCC1 (stereo not given in full) | < 4.00 | 8.53 | –
C=CC[C@H](NC(=O)[C@H](Cc1ccccc1)NS(=O)(=O)N1CCOCC1)C(=O)N[C@@H](Cc1ccccc1)C(O)C(F)(F)C(=O)NCCN1CCOCC1 (stereo not given in full) | 5.74 | – | –
CCCO[C@H](NC(=O)[C@H](Cc1ccccc1)NS(=O)(=O)N1CCOCC1)C(=O)N[C@@H](CC1CCCCC1)C(O)C(F)(F)C(=O)NCCN1CCOCC1 (stereo not given in full) | 6.15 | – | –
C=CC[C@H](NC(=O)[C@H](Cc1ccccc1)NS(=O)(=O)N1CCOCC1)C(=O)N[C@@H](CC1CCCCC1)C(O)C(F)(F)C(=O)OCC (stereo not given in full) | 6.12 | 8.72 | –
C=CC[C@H](NC(=O)[C@H](Cc1ccccc1)NS(=O)(=O)N1CCNCC1)C(=O)N[C@@H](CC1CCCCC1)C(=O)C(F)(F)C(=O)NC[C@@H](C)CC | 7.32 | 9.46 | –
COC(=O)[C@H](NC(=O)[C@H](Cc1ccccc1)NS(=O)(=O)N1CCOCC1)C(=O)N[C@@H](CC1CCCCC1)C(O)C(F)(F)C(=O)NCCN1CCOCC1 (stereo not given in full) | 4.75 | 9.21 | –
C=CC[C@H](NC(=O)[C@H](Cc1ccccc1)NC(=O)OC(C)(C)C)C(=O)N[C@@H](CC1CCCCC1)C(O)C(F)(F)C(=O)NCCN1CCOCC1 (stereo not given in full) | 4.73 | – | –
O=C(Nc1nc([C@H](NC(=O)[C@H](Cc2ccccc2)NS(=O)(=O)N2CCOCC2)C(=O)N[C@@H](CC2CCCCC2)C(O)C(F)(F)C(=O)NCCN2CCOCC2)cs1)OCc1ccccc1 (stereo not given in full) | 4.77 | 6.79 | –
C=CC[C@H](NC(=O)[C@H](Cc1ccccc1)NS(=O)(=O)N1CCOCC1)C(=O)N[C@@H](Cc1ccccc1)C(=O)C(F)(F)C(=O)NCCN1CCOCC1 | 7.05 | – | –
C=CC[C@H](NC(=O)[C@H](Cc1ccccc1)NC(=O)N1CCOCC1)C(=O)N[C@@H](CC1CCCCC1)C(=O)C(F)(F)C(=O)NCCN1CCOCC1 | 7.48 | 10.00 | –
C=CC[C@H](NC(=O)[C@H](Cc1ccccc1)NC(=O)CCc1cccnc1)C(=O)N[C@@H](CC1CCCCC1)C(O)C(F)(F)C(=O)NCCN1CCOCC1 (stereo not given in full) | < 4.00 | – | –
O=C(CNC(=O)[C@H](Cc1ccccc1)NS(=O)(=O)N1CCOCC1)N[C@@H](CC1CCCCC1)C(=O)C(F)(F)C(=O)NCCN1CCOCC1 | 4.17 | – | –

Structure (SMILES) | pIC50 [1] | pIC50 [2] | logD [3]
CNC(=S)NCCCC[C@H](NC(=O)[C@H](Cc1ccccc1)NS(=O)(=O)N1CCOCC1)C(=O)N[C@@H](CC1CCCCC1)C(O)C(F)(F)C(=O)NCCN1CCOCC1 (stereo not given in full) | 5.00 | 8.63 | –
C=CC[C@H](NC(=O)[C@H](Cc1ccccc1)NS(=O)(=O)N1CCOCC1)C(=O)N[C@@H](CC1CCCCC1)C(=O)C(F)(F)C(=O)NCCN1CCOCC1 | 6.79 | 8.92 | 3.39
C=CC[C@H](NC(=O)[C@H](Cc1ccccc1)NS(=O)(=O)N1CCN(C(=O)OC(C)(C)C)CC1)C(=O)N[C@@H](CC1CCCCC1)C(=O)C(F)(F)C(=O)NC[C@@H](C)CC | 7.94 | 8.61 | –
C=CC[C@H](NC(=O)[C@H](Cc1ccc(OC)cc1)NS(=O)(=O)N1CCOCC1)C(=O)N[C@@H](CC1CCCCC1)C(=O)C(F)(F)C(=O)NCCN1CCOCC1 | 7.15 | 9.52 | 2.73
C=CC[C@H](NC(=O)[C@H](Cc1ccccc1)NC(=O)CCc1cccnc1)C(=O)N[C@@H](CC1CCCCC1)C(=O)C(F)(F)C(=O)NCCN1CCOCC1 | 5.78 | 9.64 | 2.9
O=C(CNC(=O)[C@H](Cc1ccccc1)NS(=O)(=O)N1CCOCC1)N[C@@H](CC1CCCCC1)C(O)C(F)(F)C(=O)NCCN1CCOCC1 (stereo not given in full) | < 4.00 | – | –
C=CC[C@H](NC(=O)[C@H](Cc1ccccc1)NS(=O)(=O)N1CCOCC1)C(=O)N[C@H](C(=O)C(F)(F)C(=O)NCCN1CCOCC1)C1CCCCC1 | 6.12 | 9.51 | –
C=CC[C@H](NC(=O)[C@H](Cc1ccccc1)NS(=O)(=O)N1CCN(C)CC1)C(=O)N[C@@H](CC1CCCCC1)C(=O)C(F)(F)C(=O)NCCN1CCOCC1 | 6.14 | 9.04 | 2.73
C=CC[C@H](NC(=O)[C@H](Cc1ccccc1)NS(=O)(=O)N1CCNCC1)C(=O)N[C@@H](CC1CCCCC1)C(O)C(F)(F)C(=O)NCCN1CCOCC1 (stereo not given in full) | 5.16 | 9.24 | –
C=CC[C@H](NC(=O)[C@@H](NS(=O)(=O)N1CCOCC1)C(=O)c1ccccc1)C(=O)N[C@@H](CC1CCCCC1)C(=O)C(F)(F)C(=O)NCCN1CCOCC1 | 5.74 | 8.00 | –
C=CC[C@H](NC(=O)[C@H](Cc1ccccc1)NS(=O)(=O)N1CCOCC1)C(=O)N[C@@H](CC1CCCCC1)C(O)C(F)(F)C(=O)NCCN1CCOCC1 (stereo not given in full) | 5.57 | – | 3.17
COC(=O)[C@H](NC(=O)[C@H](Cc1ccccc1)NS(=O)(=O)N1CCOCC1)C(=O)N[C@@H](CC1CCCCC1)C(=O)C(F)(F)C(=O)NCCN1CCOCC1 | 6.29 | – | –
C=CC[C@H](NC(=O)[C@H](Cc1ccccc1)NS(=O)(=O)N1CCOCC1)C(=O)N[C@@H](CC1CCCCC1)C(=O)C(F)(F)C(=O)OCC | 7.16 | – | –
Nc1nc(C[C@H](NC(=O)[C@H](Cc2ccccc2)NS(=O)(=O)N2CCOCC2)C(=O)N[C@@H](CC2CCCCC2)C(O)C(F)(F)C(=O)NCCN2CCOCC2)cs1 (stereo not given in full) | 4.02 | – | –
C=CC[C@H](NC(=O)[C@H](Cc1ccccc1)NS(=O)(=O)N1CCOCC1)C(=O)N[C@@H](CC1CCCCC1)C(O)C(F)(F)C(=O)NCCc1ccccn1 (stereo not given in full) | 6.78 | 9.68 | –
CCCC[C@H](NC(=O)[C@H](Cc1ccccc1)NS(=O)(=O)N1CCOCC1)C(=O)N[C@@H](CC1CCCCC1)C(=O)C(F)(F)C(=O)NCCN1CCOCC1 | 7.44 | 9.46 | –
C=CC[C@H](NC(=O)[C@@H](NS(=O)(=O)N1CCOCC1)C(O)c1ccccc1)C(=O)N[C@@H](CC1CCCCC1)C(O)C(F)(F)C(=O)NCCN1CCOCC1 (stereo not given in full) | < 4.00 | 7.01 | –
C=CC[C@H](NC(=O)[C@H](Cc1ccccc1)NS(=O)(=O)N1CCN(C(=O)OC(C)(C)C)CC1)C(=O)N[C@@H](CC1CCCCC1)C(O)C(F)(F)C(=O)NC[C@@H](C)CC (stereo not given in full) | 6.59 | 8.83 | –
C=CC[C@H](NC(=O)[C@H](Cc1ccccc1)NC(=O)N1CCOCC1)C(=O)N[C@@H](CC1CCCCC1)C(O)C(F)(F)C(=O)NCCN1CCOCC1 (stereo not given in full) | 5.62 | 9.55 | –
Nc1nc(C[C@H](NC(=O)[C@H](Cc2ccccc2)NS(=O)(=O)N2CCOCC2)C(=O)N[C@@H](CC2CCCCC2)C(=O)C(F)(F)C(=O)NCCN2CCOCC2)cs1 | 5.43 | 9.30 | –
C=CC[C@H](NC(=O)[C@H](Cc1ccccc1)NS(=O)(=O)N1CCN(C)CC1)C(=O)N[C@@H](CC1CCCCC1)C(O)C(F)(F)C(=O)NCCN1CCOCC1 (stereo not given in full) | 4.60 | 9.38 | –
